According to ChEMBL document CHEMBL4041548, “Ester Prodrugs of IHVR-19029 with Enhanced Oral Exposure and Prevention of Gastrointestinal Glucosidase Interaction” (ACS Med Chem Lett, 2017):
Calls of active or inactive are those of the source. The rule behind the calls is not given here.

Tests used:
Mus musculus [1] = assay: Prodrug activation in BALB/c mouse assessed as 3-(tert-butyl)-1-cyclohexyl-1-(6-((2R,3R,4R,5S)-3,4,5-trihydroxy-2-(hydroxymethyl)piperidin-1-yl)hexyl)urea half life at 5 mg/kg, iv as bolus administration by LC-MS/MS analysis; format: organism-based; details: in vivo
Summary of the method: (§1)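 Male BALB/c mice dosed with the prodrugs or the parent orally (25 or 100 mg/kg) or intravenously (5 mg/kg). The parent compound was quantified in plasma and PK parameters were derived from it. The first sampling point was 5 min post-dose, and prodrugs were tracked up to 4 h.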

Mus musculus [2] = assay: Prodrug activation in BALB/c mouse assessed as 3-(tert-butyl)-1-cyclohexyl-1-(6-((2R,3R,4R,5S)-3,4,5-trihydroxy-2-(hydroxymethyl)piperidin-1-yl)hexyl)urea AUC(0 to infinity) at 100 mg/kg, po administered as single dose by LC-MS/MS analysis; format: organism-based; design: dose 100 mg/kg, route oral, time infinity; details: in vivo
[3] = Metabolic stability in pooled human liver microsomes assessed as parent compound remaining at 200 uM measured after 60 mins in presence of NADPH and UDPGA by LC-MS/MS analysis; format: ADME, microsome; details: read-out: Stability
Summary of the method: (§2)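 Prodrugs or parent incubated in pooled human or mouse liver microsomes for up to 60 min, with or without cofactor. Percent remaining and percent conversion to the parent were measured.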

Mus musculus [4] = assay: Prodrug activation in BALB/c mouse assessed as 3-(tert-butyl)-1-cyclohexyl-1-(6-((2R,3R,4R,5S)-3,4,5-trihydroxy-2-(hydroxymethyl)piperidin-1-yl)hexyl)urea Cmax at 25 mg/kg, po administered as single dose by LC-MS/MS analysis; format: organism-based; design: dose 25 mg/kg, route oral; details: in vivo; summary of the method: as §1
[5] = Metabolic stability in pooled human liver microsomes assessed as parent compound remaining at 200 uM measured after 60 mins by LC-MS/MS analysis; format: ADME, microsome; details: liver microsomes, read-out: Stability; summary of the method: as §2
Bos taurus = organism: Bos taurus; assay: Inhibition of endoplasmic reticulum alpha-glucosidase in MDBK cells infected with Bovine Viral Diarrhea virus assessed as reduction in BVDV envelope glycoprotein E2 level at 3 to 100 uM by immunoblot analysis; format: cell-based
Summary of the method: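 MDBK cells infected with BVDV, then treated with various concentrations of the compounds. Cell lysates were run on SDS-PAGE and immunoblotted for the E2 envelope glycoprotein, looking for a mobility shift and lower intensity, with β-actin as internal control.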

[6] = Stability in simulated gastric fluid assessed as parent compound remaining at 5 uM measured after 4 hrs by LC-MS/MS analysis
Summary of the method: (§3)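 Chemical stability assessed by incubation in simulated gastric fluid and simulated intestinal fluid; percent of compound remaining was measured.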

Mus musculus [7] = assay: Prodrug activation in BALB/c mouse assessed as 3-(tert-butyl)-1-cyclohexyl-1-(6-((2R,3R,4R,5S)-3,4,5-trihydroxy-2-(hydroxymethyl)piperidin-1-yl)hexyl)urea half life at 100 mg/kg, po administered as single dose by LC-MS/MS analysis; format: organism-based; details: in vivo; summary of the method: as §1
Mus musculus [8] = assay: Prodrug activation in BALB/c mouse assessed as 3-(tert-butyl)-1-cyclohexyl-1-(6-((2R,3R,4R,5S)-3,4,5-trihydroxy-2-(hydroxymethyl)piperidin-1-yl)hexyl)urea Tmax at 5 mg/kg, iv as bolus administration by LC-MS/MS analysis; format: organism-based; details: in vivo; summary of the method: as §1
Mus musculus [9] = assay: Prodrug activation in BALB/c mouse assessed as 3-(tert-butyl)-1-cyclohexyl-1-(6-((2R,3R,4R,5S)-3,4,5-trihydroxy-2-(hydroxymethyl)piperidin-1-yl)hexyl)urea Cmax at 5 mg/kg, iv as bolus administration by LC-MS/MS analysis; format: organism-based; design: dose 5 mg/kg, route intravenous; details: in vivo; summary of the method: as §1
Mus musculus [10] = assay: Prodrug activation in BALB/c mouse assessed as 3-(tert-butyl)-1-cyclohexyl-1-(6-((2R,3R,4R,5S)-3,4,5-trihydroxy-2-(hydroxymethyl)piperidin-1-yl)hexyl)urea half life at 25 mg/kg, po administered as single dose by LC-MS/MS analysis; format: organism-based; details: in vivo; summary of the method: as §1
[11] = Prodrug activation in mouse intestinal S9 fraction assessed as 3-(tert-butyl)-1-cyclohexyl-1-(6-((2R,3R,4R,5S)-3,4,5-trihydroxy-2-(hydroxymethyl)piperidin-1-yl)hexyl)urea formation by measuring prodrug remaining at 200 uM measured after 1 hr in presence or absence of NADPH by LC-MS/MS analysis; design: species or system Intestine; details: s9, 1 h
Summary of the method: (§4)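 Compounds incubated with intestinal S9 fraction for 1 h. Percent prodrug remaining and percent conversion to the parent were measured.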

[12] = Half life in pooled mouse liver microsomes at 200 uM by LC-MS/MS analysis; format: ADME, microsome; details: liver microsomes; summary of the method: as §2
Mus musculus [13] = assay: Prodrug activation in BALB/c mouse assessed as 3-(tert-butyl)-1-cyclohexyl-1-(6-((2R,3R,4R,5S)-3,4,5-trihydroxy-2-(hydroxymethyl)piperidin-1-yl)hexyl)urea Tmax at 100 mg/kg, po administered as single dose by LC-MS/MS analysis; format: organism-based; details: in vivo; summary of the method: as §1
[14] = Prodrug activation in simulated intestinal fluid assessed as 3-(tert-butyl)-1-cyclohexyl-1-(6-((2R,3R,4R,5S)-3,4,5-trihydroxy-2-(hydroxymethyl)piperidin-1-yl)hexyl)urea formation at 5 uM measured after 4 hrs by LC-MS/MS analysis; summary of the method: as §3
[15] = Inhibition of endoplasmic reticulum alpha-glucosidase in human Huh7.5 cells infected with DENV assessed as reduction in viral growth by measuring DENV RNA level by qRT-PCR method; format: cell-based
Summary of the method: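 Huh7.5 cells infected with dengue virus and treated with a concentration series of the compounds (n = 4). DENV RNA was quantified by qRT-PCR and the EC50 was calculated.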

[16] = Metabolic stability in human plasma assessed as parent compound remaining at 5 uM measured after 2 hrs by LC-MS/MS analysis; format: ADME, cell-free; details: read-out: Stability
Summary of the method: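 Compounds incubated in human or mouse plasma for 2 h. Percent remaining and percent conversion to the parent were determined.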

Mus musculus [17] = assay: Prodrug activation in BALB/c mouse assessed as 3-(tert-butyl)-1-cyclohexyl-1-(6-((2R,3R,4R,5S)-3,4,5-trihydroxy-2-(hydroxymethyl)piperidin-1-yl)hexyl)urea Tmax at 25 mg/kg, po administered as single dose by LC-MS/MS analysis; format: organism-based; details: in vivo; summary of the method: as §1
[18] = Prodrug activation in simulated gastric fluid assessed as 3-(tert-butyl)-1-cyclohexyl-1-(6-((2R,3R,4R,5S)-3,4,5-trihydroxy-2-(hydroxymethyl)piperidin-1-yl)hexyl)urea formation at 5 uM measured after 4 hrs by LC-MS/MS analysis; summary of the method: as §3
[19] = Inhibition of pig liver endoplasmic reticulum alpha glucosidase-2 using 4-methylumbelliferyl-alpha-D-glucoside as substrate measured after 60 mins by fluorescence analysis; design: species or system Sus scrofa
[20] = Apparent permeability of the compound across basolateral side to apical side in human Caco2 cells assessed as drug recovery at 5 uM measured after 2 hrs by LC-MS/MS analysis; format: ADME, cell-based; details: Caco-2, read-out: Drug recovery
[21] = Prodrug activation in human intestinal S9 fraction assessed as 3-(tert-butyl)-1-cyclohexyl-1-(6-((2R,3R,4R,5S)-3,4,5-trihydroxy-2-(hydroxymethyl)piperidin-1-yl)hexyl)urea formation by measuring prodrug remaining at 200 uM measured after 1 hr in presence or absence of NADPH by LC-MS/MS analysis; design: species or system Intestine; details: s9, 1 h; summary of the method: as §4
[22] = Stability in simulated intestinal fluid assessed as parent compound remaining at 5 uM measured after 4 hrs by LC-MS/MS analysis; summary of the method: as §3
[23] = Metabolic stability in pooled mouse liver microsomes assessed as parent compound remaining at 200 uM measured after 60 mins by LC-MS/MS analysis; format: ADME, microsome; details: liver microsomes, read-out: Stability; summary of the method: as §2

CC(C)C(=O)OC[C@@H]1[C@@H](OC(=O)C(C)C)[C@H](OC(=O)C(C)C)[C@@H](OC(=O)C(C)C)CN1CCCCCCN(C(=O)NC(C)(C)C)C1CCCCC1
t1/2 (Mus musculus [1]): 75 min
AUC (Mus musculus [2]): 362 ng·mL·h
remaining at 1 h, 200 µM [3]: 2%
Cmax (Mus musculus [4]): 104 ng/mL
remaining at 1 h, 200 µM [5]: 2%
inhibition (Bos taurus): Active
Stability [6]: 108%
t1/2 (Mus musculus [7]): 70.8 min
Tmax (Mus musculus [8]): 4.98 min
Cmax (Mus musculus [9]): 1213 ng/mL
t1/2 (Mus musculus [10]): 34.8 min
Stability [11]: < 50%
half-life at 200 µM [12]: 14 min
Tmax (Mus musculus [13]): 30 min
Drug metabolism [14]: 0%
EC50 [15]: 94.7 µM
remaining at 2 h, 5 µM [16]: 100%
Tmax (Mus musculus [17]): 30 min
Drug metabolism [18]: 0%
IC50 [19]: > 100 µM
recovery at 2 h, 5 µM [20]: < 60%
Stability [21]: < 50%
Stability [22]: 90%
remaining at 1 h, 200 µM [23]: 7%

CCCC(=O)OC[C@@H]1[C@@H](OC(=O)CCC)[C@H](OC(=O)CCC)[C@@H](OC(=O)CCC)CN1CCCCCCN(C(=O)NC(C)(C)C)C1CCCCC1
t1/2 (Mus musculus [1]): 50.4 min
AUC (Mus musculus [2]): 3884 ng·mL·h
remaining at 1 h, 200 µM [3]: 4%
Cmax (Mus musculus [4]): 319 ng/mL
remaining at 1 h, 200 µM [5]: 4%
inhibition (Bos taurus): Active
Stability [6]: 89%
t1/2 (Mus musculus [7]): 137 min
Tmax (Mus musculus [8]): 4.98 min
Cmax (Mus musculus [9]): 15733 ng/mL
t1/2 (Mus musculus [10]): 103 min
Stability [11]: < 50%
half-life at 200 µM [12]: 20 min
Tmax (Mus musculus [13]): 30 min
Drug metabolism [14]: 0%
EC50 [15]: 16.1 µM
remaining at 2 h, 5 µM [16]: 106%
Tmax (Mus musculus [17]): 15 min
Drug metabolism [18]: 0%
IC50 [19]: > 100 µM
recovery at 2 h, 5 µM [20]: < 60%
Stability [21]: < 50%
Stability [22]: 72%
remaining at 1 h, 200 µM [23]: 12%

CC(=O)OC[C@@H]1[C@@H](OC(C)=O)[C@H](OC(C)=O)[C@@H](OC(C)=O)CN1CCCCCCN(C(=O)NC(C)(C)C)C1CCCCC1
t1/2 (Mus musculus [1]): 66.6 min
AUC (Mus musculus [2]): 1912 ng·mL·h
remaining at 1 h, 200 µM [3]: 0%
Cmax (Mus musculus [4]): 375 ng/mL
remaining at 1 h, 200 µM [5]: 0%
inhibition (Bos taurus): Active
Stability [6]: 94%
t1/2 (Mus musculus [7]): 43.2 min
Tmax (Mus musculus [8]): 15 min
Cmax (Mus musculus [9]): 463 ng/mL
t1/2 (Mus musculus [10]): 84 min
Stability [11]: < 50%
half-life at 200 µM [12]: 2 min
Tmax (Mus musculus [13]): 15 min
Drug metabolism [14]: 0%
EC50 [15]: 15.6 µM
remaining at 2 h, 5 µM [16]: 84%
Tmax (Mus musculus [17]): 15 min
Drug metabolism [18]: 0%
IC50 [19]: > 100 µM
recovery at 2 h, 5 µM [20]: 42%
Stability [21]: < 50%
Stability [22]: 91%
remaining at 1 h, 200 µM [23]: 0%
